Assay results as given in ChEMBL document CHEMBL4673214, “Synthesis and antibacterial bioactivities of cationic deacetyl linezolid amphiphiles” (Eur J Med Chem, 2018).

Legend:
Enterococcus faecalis = assay: Antibacterial activity against Enterococcus faecalis ATCC 29212 assessed as reduction in bacterial growth incubated 16 to 20 hrs by CLSI-based broth microdilution method; assay type: functional; conditions: time 16-20 hrs
How it was run: (§1)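 Broth microdilution following CLSI, in cation-adjusted Mueller-Hinton broth. Inoculum from a 4-6 h culture (~10^8 CFU/mL), diluted to ~10^6 CFU/mL. Water stocks were serially diluted in MHB (256 to 0.5 µg/mL) and mixed 1:1 with the inoculum. Plates ran 16-20 h at 37 °C. MIC was read visually. Each concentration was tested in duplicate, and the experiment was repeated at least twice.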

Salmonella enterica = assay: Antibacterial activity against Salmonella enterica ATCC 8387 assessed as reduction in bacterial growth incubated for 16 to 20 hrs by CLSI-based broth microdilution method; assay type: functional; conditions: time 16-20 hrs; how it was run: as §1
Staphylococcus aureus [1] = assay: Antibacterial activity against Staphylococcus aureus ATCC 29213 assessed as reduction in bacterial growth incubated for 16 to 20 hrs by CLSI-based broth microdilution method; assay type: functional; conditions: time 16-20 hrs; how it was run: as §1
Escherichia coli = assay: Antibacterial activity against Escherichia coli ATCC 25922 assessed as reduction in bacterial growth incubated 16 to 20 hrs by CLSI-based broth microdilution method; assay type: functional; conditions: time 16-20 hrs; how it was run: as §1
[2] = Solubility of the compound in water at room temperature; assay type: physicochemical; conditions: buffer
Enterobacteriaceae [3] = assay: Antibacterial activity against NDM1 producing carbapenem-resistant Enterobacteriaceae clinical isolate 5 assessed as reduction in bacterial growth incubated for 16 to 20 hrs by CLSI-based broth microdilution method; assay type: functional; conditions: time 16-20 hrs
How it was run: (§2)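 Clinical isolates tested by broth microdilution in cation-adjusted Mueller-Hinton broth. Cultures grown 4-6 h (~10^8 CFU/mL) were diluted to ~10^6 CFU/mL and mixed 1:1 with compound serial dilutions made from 256 down to 0.5 µg/mL (pre-mixing). Plates held at 37 °C for 16-20 h, then read for growth. Each concentration run in duplicate, whole experiment at least twice.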

Klebsiella pneumoniae [4] = assay: Antibacterial activity against carbapenem-resistant Klebsiella pneumoniae clinical isolate 3 assessed as reduction in bacterial growth incubated for 16 to 20 hrs by CLSI-based broth microdilution method; assay type: functional; conditions: time 16-20 hrs; how it was run: as §2
Staphylococcus aureus [5] = assay: Antibacterial activity against methicillin-resistant Staphylococcus aureus clinical isolate 5 assessed as reduction in bacterial growth incubated for 16 to 20 hrs by CLSI-based broth microdilution method; assay type: functional; conditions: time 16-20 hrs; how it was run: as §2
Klebsiella pneumoniae [6] = assay: Antibacterial activity against carbapenem-resistant Klebsiella pneumoniae clinical isolate 2 assessed as reduction in bacterial growth incubated for 16 to 20 hrs by CLSI-based broth microdilution method; assay type: functional; conditions: time 16-20 hrs; how it was run: as §2
Enterobacteriaceae [7] = assay: Antibacterial activity against NDM1 producing carbapenem-resistant Enterobacteriaceae clinical isolate 1 assessed as reduction in bacterial growth incubated for 16 to 20 hrs by CLSI-based broth microdilution method; assay type: functional; conditions: time 16-20 hrs; how it was run: as §2
Staphylococcus aureus [8] = assay: Antibacterial activity against methicillin-resistant Staphylococcus aureus clinical isolate 3 assessed as reduction in bacterial growth incubated for 16 to 20 hrs by CLSI-based broth microdilution method; assay type: functional; conditions: time 16-20 hrs; how it was run: as §2
Staphylococcus aureus [9] = assay: Antibacterial activity against methicillin-resistant Staphylococcus aureus clinical isolate 10 assessed as reduction in bacterial growth incubated for 16 to 20 hrs by CLSI-based broth microdilution method; assay type: functional; conditions: time 16-20 hrs; how it was run: as §2
Enterobacteriaceae [10] = assay: Antibacterial activity against NDM1 producing carbapenem-resistant Enterobacteriaceae clinical isolate 9 assessed as reduction in bacterial growth incubated for 16 to 20 hrs by CLSI-based broth microdilution method; assay type: functional; conditions: time 16-20 hrs; how it was run: as §2
Klebsiella pneumoniae [11] = assay: Antibacterial activity against carbapenem-resistant Klebsiella pneumoniae clinical isolate 10 assessed as reduction in bacterial growth incubated for 16 to 20 hrs by CLSI-based broth microdilution method; assay type: functional; conditions: time 16-20 hrs; how it was run: as §2
Enterobacteriaceae [12] = assay: Antibacterial activity against NDM1 producing carbapenem-resistant Enterobacteriaceae clinical isolate 8 assessed as reduction in bacterial growth incubated for 16 to 20 hrs by CLSI-based broth microdilution method; assay type: functional; conditions: time 16-20 hrs; how it was run: as §2
Staphylococcus aureus [13] = assay: Antibacterial activity against methicillin-resistant Staphylococcus aureus clinical isolate 6 assessed as reduction in bacterial growth incubated for 16 to 20 hrs by CLSI-based broth microdilution method; assay type: functional; conditions: time 16-20 hrs; how it was run: as §2
Klebsiella pneumoniae [14] = assay: Antibacterial activity against carbapenem-resistant Klebsiella pneumoniae clinical isolate 9 assessed as reduction in bacterial growth incubated for 16 to 20 hrs by CLSI-based broth microdilution method; assay type: functional; conditions: time 16-20 hrs; how it was run: as §2
Klebsiella pneumoniae [15] = assay: Antibacterial activity against carbapenem-resistant Klebsiella pneumoniae clinical isolate 8 assessed as reduction in bacterial growth incubated for 16 to 20 hrs by CLSI-based broth microdilution method; assay type: functional; conditions: time 16-20 hrs; how it was run: as §2
Staphylococcus aureus [16] = assay: Antibacterial activity against methicillin-resistant Staphylococcus aureus clinical isolate 1 assessed as reduction in bacterial growth incubated for 16 to 20 hrs by CLSI-based broth microdilution method; assay type: functional; conditions: time 16-20 hrs; how it was run: as §2
Klebsiella pneumoniae [17] = assay: Antibacterial activity against carbapenem-resistant Klebsiella pneumoniae clinical isolate 7 assessed as reduction in bacterial growth incubated for 16 to 20 hrs by CLSI-based broth microdilution method; assay type: functional; conditions: time 16-20 hrs; how it was run: as §2
Enterobacteriaceae [18] = assay: Antibacterial activity against NDM1 producing carbapenem-resistant Enterobacteriaceae clinical isolate 10 assessed as reduction in bacterial growth incubated for 16 to 20 hrs by CLSI-based broth microdilution method; assay type: functional; conditions: time 16-20 hrs; how it was run: as §2
Klebsiella pneumoniae [19] = assay: Antibacterial activity against carbapenem-resistant Klebsiella pneumoniae clinical isolate 1 assessed as reduction in bacterial growth incubated for 16 to 20 hrs by CLSI-based broth microdilution method; assay type: functional; conditions: time 16-20 hrs; how it was run: as §2
Staphylococcus aureus [20] = assay: Antibacterial activity against methicillin-resistant Staphylococcus aureus clinical isolate 2 assessed as reduction in bacterial growth incubated for 16 to 20 hrs by CLSI-based broth microdilution method; assay type: functional; conditions: time 16-20 hrs; how it was run: as §2
Staphylococcus aureus [21] = assay: Antibacterial activity against methicillin-resistant Staphylococcus aureus clinical isolate 7 assessed as reduction in bacterial growth incubated for 16 to 20 hrs by CLSI-based broth microdilution method; assay type: functional; conditions: time 16-20 hrs; how it was run: as §2
Enterobacteriaceae [22] = assay: Antibacterial activity against NDM1 producing carbapenem-resistant Enterobacteriaceae clinical isolate 3 assessed as reduction in bacterial growth incubated for 16 to 20 hrs by CLSI-based broth microdilution method; assay type: functional; conditions: time 16-20 hrs; how it was run: as §2
Klebsiella pneumoniae [23] = assay: Antibacterial activity against carbapenem-resistant Klebsiella pneumoniae clinical isolate 6 assessed as reduction in bacterial growth incubated for 16 to 20 hrs by CLSI-based broth microdilution method; assay type: functional; conditions: time 16-20 hrs; how it was run: as §2
Staphylococcus aureus [24] = assay: Antibacterial activity against methicillin-resistant Staphylococcus aureus clinical isolate 4 assessed as reduction in bacterial growth incubated for 16 to 20 hrs by CLSI-based broth microdilution method; assay type: functional; conditions: time 16-20 hrs; how it was run: as §2
Enterobacteriaceae [25] = assay: Antibacterial activity against NDM1 producing carbapenem-resistant Enterobacteriaceae clinical isolate 2 assessed as reduction in bacterial growth incubated for 16 to 20 hrs by CLSI-based broth microdilution method; assay type: functional; conditions: time 16-20 hrs; how it was run: as §2
Enterobacteriaceae [26] = assay: Antibacterial activity against NDM1 producing carbapenem-resistant Enterobacteriaceae clinical isolate 7 assessed as reduction in bacterial growth incubated for 16 to 20 hrs by CLSI-based broth microdilution method; assay type: functional; conditions: time 16-20 hrs; how it was run: as §2
Enterobacteriaceae [27] = assay: Antibacterial activity against NDM1 producing carbapenem-resistant Enterobacteriaceae clinical isolate 4 assessed as reduction in bacterial growth incubated for 16 to 20 hrs by CLSI-based broth microdilution method; assay type: functional; conditions: time 16-20 hrs; how it was run: as §2
Enterobacteriaceae [28] = assay: Antibacterial activity against NDM1 producing carbapenem-resistant Enterobacteriaceae clinical isolate 6 assessed as reduction in bacterial growth incubated for 16 to 20 hrs by CLSI-based broth microdilution method; assay type: functional; conditions: time 16-20 hrs; how it was run: as §2
Staphylococcus aureus [29] = assay: Antibacterial activity against methicillin-resistant Staphylococcus aureus clinical isolate 9 assessed as reduction in bacterial growth incubated for 16 to 20 hrs by CLSI-based broth microdilution method; assay type: functional; conditions: time 16-20 hrs; how it was run: as §2
Klebsiella pneumoniae [30] = assay: Antibacterial activity against carbapenem-resistant Klebsiella pneumoniae clinical isolate 5 assessed as reduction in bacterial growth incubated for 16 to 20 hrs by CLSI-based broth microdilution method; assay type: functional; conditions: time 16-20 hrs; how it was run: as §2
Staphylococcus aureus [31] = assay: Antibacterial activity against methicillin-resistant Staphylococcus aureus clinical isolate 8 assessed as reduction in bacterial growth incubated for 16 to 20 hrs by CLSI-based broth microdilution method; assay type: functional; conditions: time 16-20 hrs; how it was run: as §2
Klebsiella pneumoniae [32] = assay: Antibacterial activity against carbapenem-resistant Klebsiella pneumoniae clinical isolate 4 assessed as reduction in bacterial growth incubated for 16 to 20 hrs by CLSI-based broth microdilution method; assay type: functional; conditions: time 16-20 hrs; how it was run: as §2

NC[C@H]1CN(c2ccc(N3CCOCC3)c(F)c2)C(=O)O1
MIC (Enterococcus faecalis): > 128 µg/mL | MIC (Salmonella enterica): > 128 µg/mL | MIC (Staphylococcus aureus [1]): > 128 µg/mL | MIC (Escherichia coli): > 128 µg/mL

CCCCCCCN(C[C@H]1CN(c2ccc(N3CCOCC3)c(F)c2)C(=O)O1)C(=O)[C@@H](N)CCCN=C(N)N.Cl.Cl.Cl
MIC (Enterococcus faecalis): 128 µg/mL | MIC (Salmonella enterica): > 128 µg/mL | MIC (Staphylococcus aureus [1]): 64 µg/mL | MIC (Escherichia coli): 128 µg/mL | solubility [2]: Soluble

CCCCCCCCCN(C[C@H]1CN(c2ccc(N3CCOCC3)c(F)c2)C(=O)O1)C(=O)[C@@H](N)CCCN=C(N)N.Cl.Cl.Cl
MIC (Enterococcus faecalis): 32 µg/mL | MIC (Salmonella enterica): 64 µg/mL | MIC (Staphylococcus aureus [1]): 16 µg/mL | MIC (Escherichia coli): 64 µg/mL | solubility [2]: Soluble

CCCCCCCCN(C[C@H]1CN(c2ccc(N3CCOCC3)c(F)c2)C(=O)O1)C(=O)[C@@H](N)CCCCN.Cl.Cl
MIC (Enterococcus faecalis): 64 µg/mL | MIC (Salmonella enterica): 128 µg/mL | MIC (Staphylococcus aureus [1]): 32 µg/mL | MIC (Escherichia coli): 128 µg/mL | solubility [2]: Soluble

CCCCCCCCCCN(C[C@H]1CN(c2ccc(N3CCOCC3)c(F)c2)C(=O)O1)C(=O)[C@@H](N)CCCN=C(N)N.Cl.Cl.Cl
MIC (Enterococcus faecalis): 8 µg/mL | MIC (Salmonella enterica): 32 µg/mL | MIC (Staphylococcus aureus [1]): 8 µg/mL | MIC (Escherichia coli): 16 µg/mL | solubility [2]: Soluble

CCCCCCCCCCCCCCCCCC[N+](C)(C)CC(=O)NC[C@H]1CN(c2ccc(N3CCOCC3)c(F)c2)C(=O)O1.[Cl-]
MIC (Enterococcus faecalis): 16 µg/mL | MIC (Salmonella enterica): > 128 µg/mL | MIC (Staphylococcus aureus [1]): 4 µg/mL | MIC (Escherichia coli): > 128 µg/mL | solubility [2]: Soluble

CCCCCCCCCCCC[N+](C)(C)CC(=O)NC[C@H]1CN(c2ccc(N3CCOCC3)c(F)c2)C(=O)O1.[Cl-]
MIC (Enterobacteriaceae [3]): 32 µg/mL | MIC (Enterococcus faecalis): 4 µg/mL | MIC (Klebsiella pneumoniae [4]): 64 µg/mL | MIC (Salmonella enterica): 16 µg/mL | MIC (Staphylococcus aureus [5]): 4 µg/mL | MIC (Klebsiella pneumoniae [6]): 32 µg/mL | MIC (Enterobacteriaceae [7]): > 64 µg/mL | MIC (Staphylococcus aureus [8]): 2 µg/mL | MIC (Staphylococcus aureus [9]): 8 µg/mL | MIC (Enterobacteriaceae [10]): 16 µg/mL | MIC (Klebsiella pneumoniae [11]): 64 µg/mL | MIC (Enterobacteriaceae [12]): 16 µg/mL | MIC (Staphylococcus aureus [13]): 4 µg/mL | MIC (Klebsiella pneumoniae [14]): 64 µg/mL | MIC (Klebsiella pneumoniae [15]): 32 µg/mL | MIC (Staphylococcus aureus [16]): 4 µg/mL | MIC (Klebsiella pneumoniae [17]): 64 µg/mL | MIC (Enterobacteriaceae [18]): 32 µg/mL | MIC (Klebsiella pneumoniae [19]): 32 µg/mL | MIC (Staphylococcus aureus [20]): 8 µg/mL | MIC (Staphylococcus aureus [1]): 8 µg/mL | MIC (Escherichia coli): 16 µg/mL | MIC (Staphylococcus aureus [21]): 4 µg/mL | MIC (Enterobacteriaceae [22]): 64 µg/mL | MIC (Klebsiella pneumoniae [23]): 32 µg/mL | MIC (Staphylococcus aureus [24]): 16 µg/mL | MIC (Enterobacteriaceae [25]): > 64 µg/mL | MIC (Enterobacteriaceae [26]): 32 µg/mL | MIC (Enterobacteriaceae [27]): 64 µg/mL | MIC (Enterobacteriaceae [28]): 16 µg/mL | MIC (Staphylococcus aureus [29]): 8 µg/mL | MIC (Klebsiella pneumoniae [30]): 64 µg/mL | solubility [2]: Soluble | MIC (Staphylococcus aureus [31]): 8 µg/mL | MIC (Klebsiella pneumoniae [32]): 64 µg/mL

CCCCCCCCCCN(C[C@H]1CN(c2ccc(N3CCOCC3)c(F)c2)C(=O)O1)C(=O)[C@@H](N)CCCCN.Cl.Cl
MIC (Enterococcus faecalis): 8 µg/mL | MIC (Salmonella enterica): 32 µg/mL | MIC (Staphylococcus aureus [1]): 4 µg/mL | MIC (Escherichia coli): 32 µg/mL | solubility [2]: Soluble
